This note sets out measurements from the EternaBench riboswitch data.

This data set has as its system MS2 coat protein. Briefly: apparent Kd, MS2 coat protein; higher = weaker binding; RNA-MaP array; FMN 200 µM where present. An outline of the steps:
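Designs were transcribed by stalled E. coli RNA polymerase on Illumina sequencing-chip clusters. They were titrated with SNAP-549-labelled MS2 coat protein from 0.7 or 1.5 nM, doubling to 3 µM, without and then with constant ligand. Buffer: 100 mM Tris-HCl pH 7.5, 80 mM KCl, 4 mM MgCl2, BSA, DTT, yeast tRNA, Tween-20. Green signal was normalised to red-channel RNA signal and control-cluster median Fmax. Apparent Kd is the median of filtered per-cluster binding-curve fits.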

[1] abbreviates: designed as: OFF switch for flavin mononucleotide, no ligand.
[2] abbreviates: ligand present: flavin mononucleotide, designed as: OFF switch for flavin mononucleotide.
Where [3] appears, read: designed as: ON switch for flavin mononucleotide, no ligand.
[4] abbreviates: ligand present: flavin mononucleotide, designed as: ON switch for flavin mononucleotide.

For “GUCCGGCGUGUAGGAUAUGGAUCCGAUUAGGAUCCAGAAGGACAUGAGGAUCACCCAUGUACAUGUAAACAGUCAUCACCGGAA”, the apparent Kd (in general, a dissociation constant that holds for the conditions of the assay) runs as follows: under setting [1], 9.2 nM; under setting [2], 57.7 nM.
In the same order, the values of “CGUAUGGACAGAGGAUAUGCCGAUAGGAUCUACUAUCGAAGAAUCCUCACAUGAGGAUCACCCAUGUAGAAGGCUGUCCAUACU” are 8.15 nM and 36.3 nM.
For the sequence “AAGAAGGACGCAGGAUAUCCAGGACCUCCCGCAGGAGAAGGGCGAGACAUGUGGAUCACCCAGACAUGAGGAUCACCCAUGUAG”, the “apparent Kd” value reads like this: under setting [1], 22.5 nM; under setting [2], 21 nM.
In the same order, the values of “AGGAGAAAUGUAGGAUAUGGGCGGGUAUAUGGGCAAAGCGCAUAUACCCGCCCAGAAGGACAUGAGGAUCACCCAUGUUUCCCU” are 12.2 nM and 13.3 nM.
The matching figures for “CGGAUGUGAGGAUAUACAUGAGGAUCACCCAUGUGAGCCAGCUAGAUGACUGGCUCGUGUAGAAGGCACGUCUG”: 13.5 nM and 29.3 nM.
Regarding “AAGUCACAUGAGGAUCACCCAUGUCGUAAACGAUGAGGAUAUAGGAAAAAAAAAAAAAAACUAGAAGGUAUAACAA”, the “apparent Kd” value is, setting by setting: under setting [3], 69.3 nM; under setting [4], 69.1 nM.
Take “GUACGUGGACAGAAGGUGACAUGAGGAUCACCCAUGUUAGUUGAGGUACCAGCGAUCCGCGUGAUUGAGGAUAUGUCUGCGGGC”: the “apparent Kd” value runs as follows: under setting [1], 16.1 nM; under setting [2], 42.4 nM.
“UUGGACGUCGUAGGAUAUGUAGGAUAUUCCUACAUGAGGAUCACCCAUGUUGACAUGGAAGAAGAACAGAAGGACGAUGUCCAU”: the “apparent Kd” value by setting is: under setting [3], 212 nM; under setting [4], 6.04 nM.
Regarding “GGGAAGUUAGGAUAUGCUGCUCGUCACUUGCGUGAUGAGUAGCAGAAGGGACAUGAGGAUCACCCAUGUAAAGA”, the “apparent Kd” value amounted to 41.6 nM under setting [1] and 26.2 nM under setting [2].
As for “GUAGCUAUCGGAGGAUAUUUAUACCGUAAACGGACAUGAGGAUCACCCAUGUGGCGAAAGCCUUGGGAGAAGGCCGAUAGCUAC”, the “apparent Kd” value runs as follows: under setting [3], 32.6 nM; under setting [4], 4.68 nM.
With “UCGCGGUGAGGAUAUAGGUCAAUGCAGGGUCACCAGAUUGCCUAGAAGGCACAUGAGGAUCACCCAUGUGGUAG”, the “apparent Kd” value by setting is: under setting [1], 49 nM; under setting [2], 157 nM.
In the same order, the values of “ACAUACGAUAGUAUGCCUGAGGGCAGAAGGCACAUGAGGAUCACCCAUGUAACGAUCUCUUCAAGUGAGGAUAUGUGCUCAUUG” are 49.8 nM and 52.2 nM.
In the case of “AAGUUUGUACGAGGAUAUCAGUUGUUUCUAAAUUCAACAUGAGGAUCACCCAUGUAACAAUGGAGUGAGAAGGCGUGUGGGCAA”, the “apparent Kd” value stood at 740 nM under setting [3] and 554 nM under setting [4].
For “ACCUUGUCAGGAUAUCCUAUUUUUUGUUUUAUAUUUACUAUGGAGAAGGGACAUGAGGAUCACCCAUGUUGGUC”, the “apparent Kd” value by setting is: under setting [1], 38.8 nM; under setting [2], 50.2 nM.
Turning to “CUUCGUAUAGAGGAUAUAGGUUACUACGGUAUCCUAGAAGGCUGUACAUGAGGAUCACCCAUGUACUUCAGAUC”, the “apparent Kd” value under setting [1] stood at 12.9 nM and the “apparent Kd” value under setting [2] was found to be 16.1 nM.
In the same order, the values of “GGUACUCAAAGAGUACCAAUACGAACAUGAGGAUCACCCAUGUAGGAUAUGCUACUCAAAGAGUAGCAGAAGGACAUGUGCCCU” are 60.5 nM and 608 nM.
Consider “AGGCACAUCGGAGGAUAUCAUGUAAAUACAUGAGGAUCACCCAUGUCGAUGGAGACAUCGGAGAUUGAGAAGGCCGAUGUACCG”, for which the “apparent Kd” value is, setting by setting: under setting [3], 175 nM; under setting [4], 8.44 nM.
Take “AAGCCCUGAGGAUAUCCCAACUCGCACAUGAGGAUCACCCAUGUCCUUCUCUGGGCUUCGGGAGAAGGCAGGUCUC”: the “apparent Kd” value under setting [1] came to 90.3 nM and the “apparent Kd” value under setting [2] is 305 nM.
For the sequence “GCGUACAUAUCAGGAUAUCAUUGAAUGGAUUAACACAGUGAAUACAUGAGGAUCACCCAUGUGCUUGAGAAGGGAUUACUACGC”, the “apparent Kd” value reads like this: under setting [1], 11.1 nM; under setting [2], 10.4 nM.
The matching figures for “AGUACACAUGAGGAUCACCCAUGUGAGGAUAUCGAUGUCCCAGGGCGGGUGCGGGACUCGAGAAGGCACUUGGU”: 47 nM and 154 nM.
In the case of “GAGUGACAUGAGGAUCACCCAUGUGAGGAUAUCGGCCGGACCUUGUUAGCUUCCGCCGCGAGAAGGCACAUCGG”, the “apparent Kd” value was determined as 71.8 nM under setting [1] and 157 nM under setting [2].
In the case of “AACGCAGAAAUCGCAAUACAUGAGGAUCACCCAUGUAGAUCACAGGAUAUGGUCUAGUCAGUGGUCCAGAAGGGUGAUCAGAAC”, the “apparent Kd” value was determined as 66.4 nM under setting [3] and 38.6 nM under setting [4].
The matching figures for “GGAGCUCCUGACAUGAGGAUCACCCAUGUUCACUUAUUAAAUCAGGAUAUCGUCGCGAAACGCGACGAGAAGGGAUAUGCUCCU”: 7.55 nM and 7.05 nM.
As for “CUCAUGUGAGGAUAUGUGAUCUGCCUUCUAUGUAGAUGAUCACAGAAGGCACAUGAGGAUCACCCAUGUAGAUC”, the “apparent Kd” value is 119 nM under setting [1] and 23.4 nM under setting [2].
The matching figures for “UUUAUAAAGAUAGGAUAUUGUAUUAUAAUUAAAUAAGAAGGAUCACACAUGAGGAUCACCCAUGUAUGAGGAUCACCCAUGUAU”: 15.8 nM and 14.5 nM.
For “AGUGACGAUACAGGAUAUGCUGGACUUUGUCCAGCAGAAGGGUAUUAACAUGAGGAUCACCCAUGUUUCGUCACCAAAUUUAAU”, the “apparent Kd” value reads like this: under setting [3], 39.5 nM; under setting [4], 8.22 nM.
Regarding “GUCAGACGAGGAUAUAGAUUUGAUAACAUGAGGAUCACCCAUGUGAUCGAUAGAUCAGAUUUAGAAGGCGUCUGAC”, the “apparent Kd” value by setting is: under setting [1], 410 nM; under setting [2], 458 nM.
The matching figures for “CUUCUCAAAGGAUAUCACGGUAAUAACAUGAGGAUCACCCAUGUGCAAUUCGUGUCCCUGUGAGAAGGUUGAGAAG”: 10.5 nM and 18.2 nM.
For “GAGUAGUUGAUAGGAUAUUGAUUGUUAUAGGAUCAAGAAGGAUCUAACAUGAGGAUCACCCAUGUAGGACUAUUCCUGUGUAUC”, the “apparent Kd” value under setting [3] came to 22.1 nM and the “apparent Kd” value under setting [4] turned out to be 19.2 nM.
With “AUUGUUAAGGUAGGAUAUAGUAAAAUGAUUUAAUUAGAAGGAUCUCACAUGAGGAUCACCCAUGUAAUAGGAUUACCCAUGUAU”, the “apparent Kd” value under setting [1] was found to be 32.8 nM and the “apparent Kd” value under setting [2] stood at 23.6 nM.
The matching figures for “AUGGGUGUACCUUCACAUGAGGAUCACCCAUGUACGGGUGCGCAGGAUAUCCCAAAAGUCAGUAAGGAGAAGGGCGUAUGCCUG”: 312 nM and 306 nM.
On to “AGAACAUGAGGAUCACCCAUGUAAAGGUCGGUCAAUAAGGGUGAGGAUAUGCUUAAAAUAAGGUAGCAGAAGGUGCUUGGUGCA”, for which the “apparent Kd” value under setting [3] came to 713 nM and the “apparent Kd” value under setting [4] came out at 603 nM.
For “UUUCUUGGGCAAGGAUAUCCUGUGCGGUUCCGGCUCGUGUCUGUCACAUGAGGAUCACCCAUGUGGGAGAAGGUGCCUGCGGUU”, the “apparent Kd” value reads like this: under setting [1], 6.26 nM; under setting [2], 6.64 nM.
In the same order, the values of “AAGAGCGAUUCUCCCUUCCUACAUGAGGAUCACCCAUGUACGAGAAGGCGCCGCGUAUACAACGGUGAGGAUAUCGUGCGUUAC” are 4.45 nM and 4.98 nM.
In the same order, the values of “CUACUCGUUGUGAGGAUAUCGUUUUCGUCACGGAUCGAGAAGGCACAUGAGGAUCACCCAUGUUUGAUGUGGAU” are 32.1 nM and 79.7 nM.
In the same order, the values of “UUCAGCUCGUGAGGAUAUACAUGUGCUGGAAACAGCACUAAUAGAAUCACAUGAGGAUCACCCAUGUAGAAGGCACGAGCUGAG” are 17.2 nM and 40.1 nM.
Consider “GCAGAUCAAGUGAGGAUAUCGUCUACCUCGGUAGACGAGAAGGCACAUGAGGAUCACCCAUGUGAUUGAUCUGC”, for which the “apparent Kd” value is, setting by setting: under setting [1], 17.6 nM; under setting [2], 23.6 nM.
The matching figures for “GGAUGCAAGGAGAAGGGCUACUGGUUGAAACCUGCGGCCUCUGGAACAUGAGGAUCACCCAUGUAGCAGGAUAUCCUUACGUGA”: 233 nM and 32.8 nM.
In the same order, the values of “CCCUCAACAUGAGGAUCACCCAUGUAGGAUAUCGCUAUUGUAAUCAUGAAACAUGAUUACAAUAGCGAGAAGGACAUAUGUAAA” are 27.4 nM and 140 nM.
In the case of “UCUAAUUAGUGAGGAUAUACAUAAUUUAUAACUGUAGAAGGCACAAACCUCAAGACAUGAGGAUCACCCAUGUGGUAUUUAGAU”, the “apparent Kd” value under setting [1] came out at 150 nM and the “apparent Kd” value under setting [2] was 354 nM.
As to “CAAAAGUAUAACAAUUUCAAGGCACAGGAUAUGAGUGUGCACAUGAGGAUCACCCAUGUUAUAACUUAGAAGGGUGACCAUUGC”, the “apparent Kd” value reads like this: under setting [3], 427 nM; under setting [4], 368 nM.
On to “AUACUCAAUGAAGGAUAUCUCAGCAUAAACCUGAGAGAAGGUCAUUGUUACAUGAGGAUCACCCAUGUUGUAGUUAAUGGGUAA”, for which the “apparent Kd” value runs as follows: under setting [1], 504 nM; under setting [2], 573 nM.
The matching figures for “AGGUAGCAAGGAUAUACAACUUUGGGCACUGCCUCUUGGAGACAUGAGGAUCACCCAUGUAGAAGGUGCAGGCC”: 13.2 nM and 33.9 nM.
The matching figures for “AAAAUGUAAGGAUAUAGCCGGAACCCAGGGUUUGGACCCGGCUAGAAGGUACAUGAGGAUCACCCAUGUAAGAA”: 17.2 nM and 22.8 nM.
Turning to “GCCAUCGCAUGAGGAUAUGCUCCGGUUUCCGGAGCAGAAGGCAUGUCGUUAGACAUGAGGAUCACCCAUGUAGUUAAGAUGGCA”, the “apparent Kd” value is, setting by setting: under setting [3], 999 nM; under setting [4], 41.1 nM.
On to “GGAAAGUGAGGAUAUGCAUAACAAACACAAACACAAACAAAGCAGAAGGCACAUGAGGAUCACCCAUGUAAACA”, for which the “apparent Kd” value is, setting by setting: under setting [1], 21.1 nM; under setting [2], 18.1 nM.
In the same order, the values of “AUAAGCUCGUCAGGAUAUGCAACACUGUGUAAGCAGUGUGGUAUGAUCACAUGAGGAUCACCCAUGUAGAAGGGACGAGCUUAU” are 6.53 nM and 26.9 nM.
Turning to “UUGGGUCGGGAGGAUAUUCGGGCUCAUGGGCUUGGAGAAGGCUCGACAUGAGGAUCACCCAUGUAAGUGUACUU”, the “apparent Kd” value is, setting by setting: under setting [1], 153 nM; under setting [2], 542 nM.
